Results taken from ChEMBL document CHEMBL5653631, “A Potent and Selective ULK1 Inhibitor Suppresses Autophagy and Sensitizes Cancer Cells to Nutrient Stress” (iScience, 2018).

What was measured:
[1] = target: T1, Eukaryotic elongation factor 2 kinase (Homo sapiens) (UniProt O00418); assay: Inhibition of human recombinant eEF2K at 40 nM in presence of ATP by radiometric assay relative to control
T1 sequence (whole entry): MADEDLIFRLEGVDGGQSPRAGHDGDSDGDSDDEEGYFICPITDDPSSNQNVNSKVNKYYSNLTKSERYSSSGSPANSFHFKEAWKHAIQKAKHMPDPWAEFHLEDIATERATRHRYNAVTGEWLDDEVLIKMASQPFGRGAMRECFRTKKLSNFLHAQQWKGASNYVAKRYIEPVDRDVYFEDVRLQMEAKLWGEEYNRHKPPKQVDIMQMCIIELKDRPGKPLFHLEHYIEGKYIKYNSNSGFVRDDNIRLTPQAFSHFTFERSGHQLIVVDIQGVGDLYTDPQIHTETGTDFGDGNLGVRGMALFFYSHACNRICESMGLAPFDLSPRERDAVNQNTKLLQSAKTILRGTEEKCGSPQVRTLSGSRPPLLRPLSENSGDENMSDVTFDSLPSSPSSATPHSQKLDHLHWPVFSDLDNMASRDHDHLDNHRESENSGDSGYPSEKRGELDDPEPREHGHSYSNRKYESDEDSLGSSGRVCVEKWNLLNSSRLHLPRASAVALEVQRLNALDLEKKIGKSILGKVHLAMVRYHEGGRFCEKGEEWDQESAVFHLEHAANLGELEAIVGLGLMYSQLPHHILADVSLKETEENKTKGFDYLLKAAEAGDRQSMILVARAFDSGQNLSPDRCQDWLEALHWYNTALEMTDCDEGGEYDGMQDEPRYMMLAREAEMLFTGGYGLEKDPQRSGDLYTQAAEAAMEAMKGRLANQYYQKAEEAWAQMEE

[2] = target: Platelet-derived growth factor receptor beta (Homo sapiens) (UniProt P09619); assay: Inhibition of human recombinant PDGFRb at 40 nM in presence of ATP by radiometric assay relative to control
[3] = target: T2, cAMP-dependent protein kinase catalytic subunit PRKX (Homo sapiens) (UniProt P51817); assay: Inhibition of human recombinant PRKX at 40 nM in presence of ATP by radiometric assay relative to control
T2 sequence (whole entry): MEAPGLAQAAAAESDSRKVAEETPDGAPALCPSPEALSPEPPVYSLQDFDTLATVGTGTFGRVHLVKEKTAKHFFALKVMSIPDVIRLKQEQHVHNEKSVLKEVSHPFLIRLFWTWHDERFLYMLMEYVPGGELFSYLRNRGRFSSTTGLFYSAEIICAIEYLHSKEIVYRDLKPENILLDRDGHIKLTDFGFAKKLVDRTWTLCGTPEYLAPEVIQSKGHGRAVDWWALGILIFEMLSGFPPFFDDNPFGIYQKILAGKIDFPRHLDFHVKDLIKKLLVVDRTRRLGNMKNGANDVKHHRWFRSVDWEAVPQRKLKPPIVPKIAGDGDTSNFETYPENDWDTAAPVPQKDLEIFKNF

[4] = target: T3, Activin receptor type-1B (Homo sapiens) (UniProt P36896); assay: Inhibition of human recombinant ALK4 at 40 nM related to control ULK1
T3 sequence (whole entry): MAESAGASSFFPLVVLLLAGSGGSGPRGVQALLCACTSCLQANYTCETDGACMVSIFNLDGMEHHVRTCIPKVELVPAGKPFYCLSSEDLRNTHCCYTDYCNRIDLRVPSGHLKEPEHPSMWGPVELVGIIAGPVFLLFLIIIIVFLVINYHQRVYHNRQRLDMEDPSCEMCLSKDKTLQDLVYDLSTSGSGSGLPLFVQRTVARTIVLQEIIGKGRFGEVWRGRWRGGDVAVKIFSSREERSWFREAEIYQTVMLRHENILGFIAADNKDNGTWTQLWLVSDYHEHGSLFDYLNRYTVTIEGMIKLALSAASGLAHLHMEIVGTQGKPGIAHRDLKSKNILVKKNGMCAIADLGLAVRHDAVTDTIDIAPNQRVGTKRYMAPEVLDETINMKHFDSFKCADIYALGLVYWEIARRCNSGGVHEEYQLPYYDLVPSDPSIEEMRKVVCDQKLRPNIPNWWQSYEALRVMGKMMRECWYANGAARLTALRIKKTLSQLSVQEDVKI
How it was run: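 Radiometric activity assays in a panel of 327 human recombinant kinases, each run in duplicate at one inhibitor concentration. Activity remaining is expressed as percent of vehicle control, and percent inhibition is calculated as 100% minus percent activity remaining.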

[5] = target: Serine/threonine-protein kinase ATR (Homo sapiens) (UniProt Q13535); assay: Inhibition of human recombinant ATR at 500 nM in presence of ATP by radiometric assay relative to control
How it was run: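 Panel of 327 recombinant human kinases, each assayed in vitro by radiometric activity assay in duplicate at a single inhibitor concentration per compound, chosen with reference to its ULK1 inhibition. Activity remaining was expressed as percent of vehicle control, and percent inhibition was calculated as 100 minus percent activity remaining.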

[6] = target: Calcium/calmodulin-dependent protein kinase type 1B (Homo sapiens) (UniProt Q6P2M8); assay: Inhibition of human recombinant CaMK1b at 500 nM related to control ULK1
[7] = target: Death-associated protein kinase 2 (Homo sapiens) (UniProt Q9UIK4); assay: Inhibition of human recombinant DAPK2 at 500 nM related to control ULK1
[8] = target: Tyrosine-protein kinase Fes/Fps (Homo sapiens) (UniProt P07332); assay: Inhibition of human recombinant FES at 500 nM related to control ULK1
[9] = target: STE20-like serine/threonine-protein kinase (Homo sapiens) (UniProt Q9H2G2); assay: Inhibition of human recombinant SLK at 15 nM related to control ULK1
Chain of STE20-like serine/threonine-protein kinase (Homo sapiens) (Q9H2G2 whole entry, looked up): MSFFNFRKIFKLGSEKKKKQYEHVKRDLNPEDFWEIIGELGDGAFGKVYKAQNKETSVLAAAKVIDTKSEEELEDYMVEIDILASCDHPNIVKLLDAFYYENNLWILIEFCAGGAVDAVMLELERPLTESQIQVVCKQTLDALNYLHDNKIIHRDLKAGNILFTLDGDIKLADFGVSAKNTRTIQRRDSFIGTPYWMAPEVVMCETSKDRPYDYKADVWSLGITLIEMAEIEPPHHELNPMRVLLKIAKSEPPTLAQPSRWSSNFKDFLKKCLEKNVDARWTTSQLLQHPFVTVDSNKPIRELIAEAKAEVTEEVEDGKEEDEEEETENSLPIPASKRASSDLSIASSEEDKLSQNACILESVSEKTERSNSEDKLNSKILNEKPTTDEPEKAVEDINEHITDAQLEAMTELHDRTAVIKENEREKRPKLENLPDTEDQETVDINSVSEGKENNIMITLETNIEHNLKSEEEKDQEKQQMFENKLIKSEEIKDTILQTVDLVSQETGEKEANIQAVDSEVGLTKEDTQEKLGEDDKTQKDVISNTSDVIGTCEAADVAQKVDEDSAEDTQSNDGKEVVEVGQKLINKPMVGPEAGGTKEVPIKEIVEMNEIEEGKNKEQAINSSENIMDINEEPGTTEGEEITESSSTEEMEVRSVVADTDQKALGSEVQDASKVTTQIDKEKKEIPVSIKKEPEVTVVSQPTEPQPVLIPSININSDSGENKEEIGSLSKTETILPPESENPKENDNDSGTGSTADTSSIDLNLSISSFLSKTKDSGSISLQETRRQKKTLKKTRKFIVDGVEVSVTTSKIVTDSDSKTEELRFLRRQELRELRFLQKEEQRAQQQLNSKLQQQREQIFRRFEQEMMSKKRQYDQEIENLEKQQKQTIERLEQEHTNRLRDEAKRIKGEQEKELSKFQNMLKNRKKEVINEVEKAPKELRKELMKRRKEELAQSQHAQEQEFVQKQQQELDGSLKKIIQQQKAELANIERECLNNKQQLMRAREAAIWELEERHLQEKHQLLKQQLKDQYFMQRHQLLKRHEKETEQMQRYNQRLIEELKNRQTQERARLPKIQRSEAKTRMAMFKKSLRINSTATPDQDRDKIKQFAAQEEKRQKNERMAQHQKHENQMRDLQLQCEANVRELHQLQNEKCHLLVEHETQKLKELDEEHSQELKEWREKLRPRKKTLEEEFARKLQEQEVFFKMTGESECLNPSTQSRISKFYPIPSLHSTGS

Chain of Death-associated protein kinase 2 (Homo sapiens) (Q9UIK4 whole entry, looked up): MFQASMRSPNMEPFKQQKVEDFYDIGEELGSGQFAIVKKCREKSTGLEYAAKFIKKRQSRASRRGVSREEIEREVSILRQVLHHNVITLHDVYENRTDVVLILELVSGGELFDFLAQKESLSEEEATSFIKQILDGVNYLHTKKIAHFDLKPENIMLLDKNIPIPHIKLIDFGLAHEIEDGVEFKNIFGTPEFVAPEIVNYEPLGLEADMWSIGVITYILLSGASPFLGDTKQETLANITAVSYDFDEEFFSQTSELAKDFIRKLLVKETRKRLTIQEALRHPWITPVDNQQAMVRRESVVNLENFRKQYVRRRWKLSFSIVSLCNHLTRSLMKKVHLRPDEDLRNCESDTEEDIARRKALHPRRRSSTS
Chain of Calcium/calmodulin-dependent protein kinase type 1B (Homo sapiens) (Q6P2M8 whole entry): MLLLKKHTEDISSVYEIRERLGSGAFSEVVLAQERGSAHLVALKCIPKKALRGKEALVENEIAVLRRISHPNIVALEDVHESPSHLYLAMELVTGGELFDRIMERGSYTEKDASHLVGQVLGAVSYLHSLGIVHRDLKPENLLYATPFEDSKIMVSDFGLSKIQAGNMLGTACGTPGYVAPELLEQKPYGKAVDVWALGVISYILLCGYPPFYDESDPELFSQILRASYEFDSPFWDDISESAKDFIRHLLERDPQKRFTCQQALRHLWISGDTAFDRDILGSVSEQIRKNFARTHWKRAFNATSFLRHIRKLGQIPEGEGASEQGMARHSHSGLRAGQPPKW
Chain of Platelet-derived growth factor receptor beta (Homo sapiens) (P09619 whole entry): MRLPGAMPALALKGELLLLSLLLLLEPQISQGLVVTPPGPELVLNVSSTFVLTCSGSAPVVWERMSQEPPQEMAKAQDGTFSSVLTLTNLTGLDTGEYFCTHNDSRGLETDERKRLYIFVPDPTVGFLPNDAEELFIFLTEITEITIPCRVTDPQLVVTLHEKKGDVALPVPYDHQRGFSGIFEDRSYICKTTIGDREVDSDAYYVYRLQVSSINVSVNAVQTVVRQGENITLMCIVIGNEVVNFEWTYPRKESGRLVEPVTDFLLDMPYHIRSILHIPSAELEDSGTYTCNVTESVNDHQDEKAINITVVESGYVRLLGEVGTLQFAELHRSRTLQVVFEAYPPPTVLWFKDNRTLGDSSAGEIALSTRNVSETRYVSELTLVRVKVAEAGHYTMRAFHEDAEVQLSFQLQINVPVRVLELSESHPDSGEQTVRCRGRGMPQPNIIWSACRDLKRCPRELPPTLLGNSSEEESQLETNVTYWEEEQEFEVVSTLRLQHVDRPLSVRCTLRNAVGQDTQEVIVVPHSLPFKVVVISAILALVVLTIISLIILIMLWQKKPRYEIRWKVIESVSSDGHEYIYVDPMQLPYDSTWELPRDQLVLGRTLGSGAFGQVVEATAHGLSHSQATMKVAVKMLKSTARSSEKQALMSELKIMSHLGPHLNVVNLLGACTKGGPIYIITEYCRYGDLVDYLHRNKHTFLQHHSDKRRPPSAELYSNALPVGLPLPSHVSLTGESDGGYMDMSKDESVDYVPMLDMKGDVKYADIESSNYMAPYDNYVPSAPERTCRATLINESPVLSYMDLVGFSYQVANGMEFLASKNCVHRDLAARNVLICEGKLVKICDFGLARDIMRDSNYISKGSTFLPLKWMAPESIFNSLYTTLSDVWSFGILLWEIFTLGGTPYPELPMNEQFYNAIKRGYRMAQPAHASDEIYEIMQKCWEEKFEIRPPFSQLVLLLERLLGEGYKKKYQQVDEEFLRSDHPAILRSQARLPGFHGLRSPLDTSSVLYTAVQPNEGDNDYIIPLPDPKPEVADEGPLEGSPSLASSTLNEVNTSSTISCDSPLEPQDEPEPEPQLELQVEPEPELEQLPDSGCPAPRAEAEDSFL
Chain of Tyrosine-protein kinase Fes/Fps (Homo sapiens) (P07332 whole entry): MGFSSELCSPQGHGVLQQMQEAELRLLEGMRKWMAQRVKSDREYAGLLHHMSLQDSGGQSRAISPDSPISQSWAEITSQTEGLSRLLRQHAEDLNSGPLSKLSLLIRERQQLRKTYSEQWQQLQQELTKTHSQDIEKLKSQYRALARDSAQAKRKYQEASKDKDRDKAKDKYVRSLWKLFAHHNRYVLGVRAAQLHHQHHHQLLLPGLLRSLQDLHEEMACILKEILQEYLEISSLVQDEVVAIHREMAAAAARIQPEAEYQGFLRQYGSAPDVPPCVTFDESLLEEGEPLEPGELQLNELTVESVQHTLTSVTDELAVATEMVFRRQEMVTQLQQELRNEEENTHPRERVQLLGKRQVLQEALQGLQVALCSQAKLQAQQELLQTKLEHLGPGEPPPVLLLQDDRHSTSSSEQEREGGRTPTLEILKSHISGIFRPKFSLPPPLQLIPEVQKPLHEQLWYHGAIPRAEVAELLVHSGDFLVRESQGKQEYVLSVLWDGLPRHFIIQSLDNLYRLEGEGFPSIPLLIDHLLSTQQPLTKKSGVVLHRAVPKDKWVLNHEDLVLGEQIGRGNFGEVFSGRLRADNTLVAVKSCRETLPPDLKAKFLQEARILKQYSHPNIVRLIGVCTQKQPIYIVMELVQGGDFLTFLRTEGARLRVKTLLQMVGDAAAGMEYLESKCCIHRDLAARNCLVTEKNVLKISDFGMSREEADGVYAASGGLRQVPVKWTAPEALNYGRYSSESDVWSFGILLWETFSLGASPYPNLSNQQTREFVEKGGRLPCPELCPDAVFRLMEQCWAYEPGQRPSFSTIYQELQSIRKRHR

**Q.** Which inhibition [1] does the source give for `O=C(N[C@@H](C1CC1)C(F)(F)F)c1cc(-c2cnn3cc(-c4ccc(F)cc4)cnc23)cs1` here?
**A.** 7%

**Q.** What about the inhibition [2] of the same compound?
**A.** 5%

**Q.** And the inhibition [3]?
**A.** 20%

**Q.** And the fold change (FC) [4]?
**A.** 0

**Q.** For `CNC(=O)c1ccccc1Oc1nc(Nc2cc(OC)c(OC)c(OC)c2)ncc1Br`, which inhibition [5] is on record?
**A.** 0%

**Q.** What about the fold change (FC) [6] of the same compound?
**A.** 0

**Q.** And the fold change (FC) [7]?
**A.** 0

**Q.** What about the fold change (FC) [8] of the same compound?
**A.** 0.38

**Q.** With `CC(C)[C@H](NC(=O)c1cc(-c2cnn3cc(-c4ccc(OCCN5CCCCC5)cc4)cnc23)cs1)C(F)(F)F` as the compound, how does the fold change (FC) [9] read?
**A.** 0.25
